From PubChem BioAssay
Only some compounds are listed: those with a hit (about 3.1% of all), similar ones and a draw of the others.
RBBP9 inhibitor = inhibitors of human serine hydrolase RBBP9; O75884; recombinant RBBP9, FP-Rh probe fluorescence polarization; inhibition, % at 7.94 µM; actives 0.2% (n = 220,000);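 active = inhibition above the campaign mean of all tested compounds plus 3 SD, cut at about 14% in these data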;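 note: plate controls were DMSO wells with RBBP9 for no effect and wells lacking RBBP9 protein for full effect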
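System: RBBP9 protein | Quantity: 2.5 µM RBBP9 dispensing solution, before mixing | Reagent: FP-Rh probe, 375 nM dispensing solution | Timing: Enzyme-compound preincubation 30 min, then probe labeling 45 min, 25 °C | Measured by: Fluorescence polarization | Read-out: % inhibition | Replication: One well per compound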
UHRF1 binding = blocks human UHRF1 binding to methylated DNA | inhibition, % at 4.4 µM | AID 687016 | actives 0.75% (n = 370,000) | UHRF1 binding to methylated oligo, TR-FRET; in the data active = inhibition above about 21%;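 note: UHRF1 SRA domain binding a hemimethylated CpG hairpin DNA probe; 0% = median of test compound wells and 100% = reference inhibitor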
ABHD5-PLIN5 inh = blocks binding of human ABHD5 to perilipin-5. AID 602281. inhibition, % at 4 µM. Q00G26+Q8WTS1. Split G. princeps luciferase complementation, luminescence, 4 h. actives 0.78% (n = 360,000);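 active = inhibition above the mean inhibition across every tested compound plus 3 SD, cut at about 22% in these data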;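 note: 0% = DMSO only wells and the 100% control is not disclosed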
MBD2 DNA inh = MBD2-methylated oligo binding inhibition | TR-FRET, MBD2 binding to methylated oligonucleotide | inhibition, % at 4.4 µM | actives 0.31% (n = 370,000) | AID 686964; in the data active = inhibition above about 13%
Target sequence (Q9UBB5 whole entry, looked up): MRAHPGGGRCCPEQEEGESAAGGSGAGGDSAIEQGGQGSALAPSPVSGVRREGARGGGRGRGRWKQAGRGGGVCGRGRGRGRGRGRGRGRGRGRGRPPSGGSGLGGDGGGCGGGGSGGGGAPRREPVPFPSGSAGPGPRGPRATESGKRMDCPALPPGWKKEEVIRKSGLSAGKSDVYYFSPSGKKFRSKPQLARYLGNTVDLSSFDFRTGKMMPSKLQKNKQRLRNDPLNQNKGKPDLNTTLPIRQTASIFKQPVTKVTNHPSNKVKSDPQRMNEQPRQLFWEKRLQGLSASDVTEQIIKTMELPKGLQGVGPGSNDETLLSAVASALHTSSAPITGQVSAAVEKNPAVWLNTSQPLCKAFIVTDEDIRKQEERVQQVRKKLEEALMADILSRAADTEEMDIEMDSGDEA
PRMT1 inh = PRMT1 (human) inhibition, primary screen; Q99873; recombinant PRMT1, activity-based probe fluorescence polarization; inhibition, % at 2.79 µM; actives 1.3% (n = 370,000); AID 652257;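 active = inhibition above about 21% made by adding two undisclosed values, limit read from the data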
Target sequence (Q99873 whole entry, looked up): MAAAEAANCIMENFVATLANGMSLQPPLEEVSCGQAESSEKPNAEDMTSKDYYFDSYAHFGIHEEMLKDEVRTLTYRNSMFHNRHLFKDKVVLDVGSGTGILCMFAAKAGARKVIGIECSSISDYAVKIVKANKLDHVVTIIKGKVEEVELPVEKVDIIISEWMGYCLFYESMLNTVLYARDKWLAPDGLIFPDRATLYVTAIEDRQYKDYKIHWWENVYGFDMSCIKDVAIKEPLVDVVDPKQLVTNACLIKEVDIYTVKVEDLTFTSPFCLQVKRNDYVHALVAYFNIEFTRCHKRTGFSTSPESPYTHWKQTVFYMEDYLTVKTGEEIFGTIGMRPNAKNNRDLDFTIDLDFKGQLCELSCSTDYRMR
LEDGF integ inh = blocks HIV-1 LEDGF/p75-dependent DNA integration; TR-FRET IN-LEDGF/p75 DNA integration, Eu/Cy5; inhibition, % at 3.7 µM; actives 0.64% (n = 370,000);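 active = inhibition above the screen-wide mean plus 3 SD, cut at about 13% in these data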;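 note: signal is the Cy5 over europium emission ratio at 671 and 618 nm; 0% = plate median of compound wells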
PRMT1 inh conf = PRMT1 (human) inhibition, FP confirmation; shares compounds with PRMT1 inh; recombinant His-PRMT1, activity-based probe fluorescence polarization; inhibition, % at 2.79 µM; actives 42% (n = 3,300); AID 687036;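 active = mean inhibition across replicates above the hit cutoff derived for the earlier primary screen, cut at about 22% in these data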
Numbers without * were called inactive; . = not tested or not shown.

SMILES | RBBP9 inhibitor | UHRF1 binding | ABHD5-PLIN5 inh | MBD2 DNA inh | PRMT1 inh | LEDGF integ inh | PRMT1 inh conf
OC1OC2COC(c3ccccc3)OC2C(O)C1O (stereo not drawn) | . | 2.1 | . | 2.6 | -1.2 | 0.4 | .
COc1ccc(-c2csc(NC(=O)c3ccccc3OC)c2C(=O)O)cc1OC | . | 1.1 | -1.4 | -6.6 | -3.9 | 2.5 | .
O=C1N=C(N2CCN(c3ccccc3)CC2)S/C1=C/c1cccs1 | -2.4 | -6.1 | 3.9 | -4.4 | -2.1 | 2.4 | .
CCN(CC)c1ccc(SS(=O)(=O)O)cc1 | -5.5 | 1.7 | -27.9 | 2.9 | 75.0* | 0.2 | 82.9*
CSC1=NSC2=NC(=O)/C(=C\c3coc4ccccc4c3=O)C(=N)N12 | -14.5 | -7.1 | -8.9 | -0.8 | 31.1* | 8.4 | 71.6*
Cc1ccccc1NC(=O)CSCC(=O)Nc1ccccc1C | -12.2 | -0.1 | 9.1 | 0.7 | 2.7 | 0.3 | .
Cc1ccccc1N1CCN(C(=O)c2ccccc2NC(=O)/C=C\C(=O)O)CC1 | 5.8 | 0.5 | 1.3 | 1.2 | 26.8* | 2.1 | 6.7
O=C(CSc1nnc(-c2ccccn2)o1)Nc1ccccc1 | 0.7 | 4.9 | -1.6 | -1.6 | 3.0 | -1.8 | .
CCOC(=O)C1=C(C)Nc2ccccc2S1 | 5.4 | -0.2 | -2.8 | -1.0 | 31.3* | -3.8 | 16.7
Cn1cc(P(=O)(N2CCOCC2)N2CCOCC2)cc1P(=S)(N1CCOCC1)N1CCOCC1 | -9.4 | -0.3 | -13.2 | 5.0 | 30.5* | -1.2 | 40.1*
COc1ccccc1-c1cc(C(F)(F)F)nc(S(=O)(=O)CCCC(=O)NC(C)C)n1 | -1.4 | 20.5 | 4.6 | 12.9 | -1.9 | 5.4 | .
Cc1ccccc1NC(=O)OC1CC2CC1[C@H]1CCCCN1[C@H]2Cc1ccccc1 (stereo partly drawn) | . | -3.1 | . | -3.0 | -5.9 | 1.9 | .
Cc1cc2cc(C(c3nnnn3Cc3ccco3)N3CCc4ccccc4C3)c(=O)[nH]c2cc1C (stereo not drawn) | -0.7 | -3.0 | -7.4 | -8.1 | 69.3* | 13.0 | 66.3*
CC(=O)N1CCN(c2cc(N3CCCC3)c(F)cc2[N+](=O)[O-])CC1 | -4.9 | -13.9 | 2.8 | -16.4 | -0.8 | -5.1 | .
CCOC(=O)C1=C(N)Oc2c(c(=O)[nH]c3ccccc23)C1c1ccccc1 (stereo not drawn) | -2.1 | 1.4 | -42.6 | 2.0 | 58.2* | 1.8 | 20.0
Cc1ccc(NC2=C/C(=N/S(=O)(=O)c3cccs3)c3ccccc3C2=O)cc1C | -2.8 | -2.6 | 3.2 | 1.5 | -2.5 | 5.4 | .
Cc1ccc(-c2cc(C(=O)N3CC(C)CC(C)C3)c3ccccc3n2)o1 (stereo not drawn) | . | -2.1 | 20.3 | -1.6 | 64.2* | 1.5 | 29.2*
Cc1ccc(CNC(=O)OC(C)(C)C)c(/C=C/S(=O)(=O)NCCc2ccccc2)c1 | . | 1.8 | . | 6.3 | 29.0* | 3.6 | 1.7
O=C1NC2c3c(I)sc(I)c3C(=O)C2O1 (stereo not drawn) | . | -4.6 | 8.0 | 2.9 | 47.2* | 1.4 | 15.0
Oc1cccc(/C=N/Nc2ncnc3c2ncn3Cc2ccccc2)c1 | -10.3 | -2.8 | 1.2 | -0.1 | 4.2 | -2.1 | .
Cc1cccc(N2C(=O)CC(n3ccnc3)C2=O)c1C (stereo not drawn) | 3.4 | -0.9 | -2.0 | -1.3 | 36.2* | 3.1 | 5.6
COc1ccc(S[C@]2(C(=O)N3CCOCC3)CC(=O)N(c3ccccc3)[C@@H]2c2ccc(OC)cc2)cc1 | . | -0.6 | . | 1.6 | 5.8 | 1.4 | .
CCN1CCN(C(=S)c2ccc(SC)cc2)CC1 | -1.9 | 3.1 | -0.9 | 1.8 | 32.4* | -0.5 | 19.4
CCN(C(=O)CN1CCCc2cc(C)ccc21)c1c(N)n(Cc2ccccc2)c(=O)[nH]c1=O | . | -5.7 | -2.3 | -5.5 | 29.9* | -0.2 | 12.3
Cc1noc(C)c1S(=O)(=O)N(C)C[C@@H]1OCc2cnnn2CCCC(=O)N([C@@H](C)CO)C[C@@H]1C | . | 1.5 | . | 6.5 | -6.4 | 0.4 | .
SMILES | RBBP9 inhibitor | UHRF1 binding | ABHD5-PLIN5 inh | MBD2 DNA inh | PRMT1 inh | LEDGF integ inh | PRMT1 inh conf
CCOCCc1c(O)nc(SC)[nH]c1=O | -2.3 | 1.8 | 1.9 | 3.5 | -2.6 | -0.4 | .
COc1ccc(S[C@]2(C(=O)N(C)C)CC(=O)N(S(=O)(=O)c3ccc(F)cc3)[C@@H]2c2ccc(OC)cc2)cc1 | . | -1.1 | . | 0.2 | 26.4* | -2.2 | 27.5*
CCC[C@H](/C=C/C(=O)OC(C)(C)C)Sc1ccc(OC)cc1 | . | -0.2 | . | -3.6 | 3.6 | -1.8 | .
Cc1ccc(-c2ccc(C(=O)O)[nH]2)cc1 | 11.7 | 5.2 | -5.0 | -2.4 | -3.3 | 2.3 | .
CC(C)C(=O)N=C1NC(=O)CS1 | -8.0 | -0.3 | -16.5 | 2.2 | 55.3* | 2.9 | 35.4*
CC1CC(C)CN(C(=O)C2CCN(c3cncnc3)CC2)C1 (stereo not drawn) | . | 0.4 | . | 1.6 | 0.0 | -1.0 | .
CCN(C(=O)C=Cc1ccco1)c1ccccc1 | . | 1.4 | 8.8 | 6.2 | 31.3* | -3.5 | 6.4
O=C(C(=O)N1CCC(Cc2ccccc2)CC1)c1cccs1 | . | 3.9 | -1.0 | 9.2 | 7.5 | 1.1 | .
Cc1nc2ccc(NC3=NCCCCC3)cc2s1 | -0.1 | 3.2 | -8.1 | -0.7 | 61.1* | -0.6 | 36.9*
O=Nc1c(O)[nH]c2ccc(F)cc12 | 9.9 | -2.3 | 5.6 | -2.5 | 0.2 | -3.9 | .
COc1ccc(S[C@]2(C(=O)N(C)C)CC(=O)N(c3ccc(C#N)cc3)[C@@H]2c2ccc(OC)cc2)cc1 | . | 0.8 | . | -4.4 | 4.1 | 4.2 | .
O=C1CC(N2CCC(c3nc4ccccc4[nH]3)CC2)C(=O)N1c1cccc(F)c1 (stereo not drawn) | 5.8 | 2.6 | -0.8 | 1.9 | 43.1* | -8.0 | 8.6
O=C(c1ccc(S(=O)(=O)N2CCCC2)cc1)N1CCCCC1 | . | 3.5 | 11.4 | 0.1 | 4.6 | -0.6 | .
O=C(O)CCc1nc(-c2ccccc2)no1 | -1.1 | 5.8 | 1.0 | -4.4 | -3.5 | 3.3 | .
C[C@@H]1CNCCN1c1ccc(N2CCS(=O)(=O)CC2)c(C#N)c1 | . | -1.5 | . | -2.7 | -2.5 | 3.5 | .
O=[N+]([O-])c1cnc(Sc2ccncn2)s1 | -2.5 | -1.2 | 17.5 | 2.2 | 25.8* | 6.0 | 30.6*
COc1ccc(-n2ccnc(SCC(=O)NCc3ccc(C)cc3)c2=O)cc1Cl | . | -1.5 | -10.8 | -0.7 | 35.5* | -3.0 | 20.9
CC(=O)Nc1cccc(-c2cc(C(C)=O)c3n(c2=O)CCC3)c1 | . | -1.5 | . | 0.2 | -2.1 | -1.1 | .
COc1ccc2sc(SCCCS(=O)(=O)O)[n+](CCCS(=O)(=O)[O-])c2c1 | -4.8 | 1.6 | -0.5 | 3.2 | 58.0* | 1.0 | 59.0*
Cc1ccc(NC(=O)OCCCN2C(=O)CCC23CCC(C)CC3)cc1C (stereo not drawn) | . | -1.8 | . | -5.5 | -3.1 | 2.1 | .
CCOC(=O)C1=C(C)N=c2s/c(=C\c3ccncc3)c(=O)n2C1c1ccc2c(c1)OCO2 (stereo not drawn) | -10.9 | 0.2 | -12.6 | -4.0 | 7.7 | 0.4 | .
Cc1ccc(CNC(=O)CCS(=O)(=O)c2cc(Br)cc3c2N(C(=O)C2CC2)CC3)o1 | -11.1 | 3.8 | 13.8 | -2.3 | 48.5* | -1.6 | 2.7
